Laboratory results taken from article PMC4324418 (ACS Chemical Neuroscience, 2014).
Counter-ions that a name gives are not always drawn. Marks after values point to notes of the source that are not given here.

How the values were obtained:
rat M4 receptor = biological target: T1, rat M4 receptor (Rattus norvegicus, UniProt P08485); assay type: cell-based
T1 sequence (P08485 1-478): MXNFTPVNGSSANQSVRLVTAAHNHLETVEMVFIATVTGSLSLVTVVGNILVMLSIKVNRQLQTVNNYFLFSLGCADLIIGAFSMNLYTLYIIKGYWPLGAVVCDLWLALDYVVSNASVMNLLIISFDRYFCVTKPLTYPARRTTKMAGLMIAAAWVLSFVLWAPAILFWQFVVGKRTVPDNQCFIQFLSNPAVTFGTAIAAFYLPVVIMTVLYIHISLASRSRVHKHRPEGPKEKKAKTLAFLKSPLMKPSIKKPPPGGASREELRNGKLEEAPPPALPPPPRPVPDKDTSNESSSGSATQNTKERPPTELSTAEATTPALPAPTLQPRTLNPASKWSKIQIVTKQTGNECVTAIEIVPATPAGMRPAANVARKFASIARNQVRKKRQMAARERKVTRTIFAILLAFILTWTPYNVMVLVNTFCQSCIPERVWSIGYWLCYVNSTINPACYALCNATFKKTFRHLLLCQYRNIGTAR

wild-type mice [1] = assay: Modified Irwin neurological test battery; assay type: in vivo, mouse; settings: 1 mg/kg
wild-type mice [2] = assay: Touchscreen pairwise visual discrimination task, wild-type mice; assay type: in vivo, mouse
Method in brief: (§1)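 Mice aged 8–11 weeks were held at ~85% free-feeding weight, with water freely available. They were trained on touchscreen nosepoke discrimination (60 trials or 60 min) to ≥85% accuracy on 3 consecutive days. Next day: vehicle (10% Tween 80 IP) or test compound (3–30 mg/kg IP) 60 min pre-test, then saline or MK-801 (0.1–0.3 mg/kg IP) 30 min later. Mice were retested drug-free 24 h later. Analysis: ANOVA with Bonferroni tests.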

wild-type mice [3] = assay: MK-801-induced hyperlocomotion in wild-type mice; assay type: in vivo, mouse; settings: IP
Method in brief: (§2)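 Wild-type and M4 KO mice were habituated 90 min in a photobeam open field. They then received vehicle (10% Tween 80 IP), followed 30 min later by saline or MK-801 IP, and activity was recorded for 120 min. Distance traveled was binned per 5 min. Totals covered t = 120 to 240 min and were analyzed by ANOVA with Bonferroni post hoc tests.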

wild-type mice [4] = assay: Contextual fear conditioning, four-shock, MK-801-induced deficit; assay type: in vivo, mouse; settings: MK-801 0.1–0.3 mg/kg prior to the four-shock conditioning trial
Method in brief: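 Subjects were wild-type and M4 KO mice, 8–11 weeks old, handled for 3 days and saline-injected 1 day before conditioning. Vehicle (10% Tween 80 in water, IP) or test compound (3–10 mg/kg IP) was given 30 min before saline or MK-801 (0.1–0.3 mg/kg IP). Mice entered the chamber 30 min later for a four-shock conditioning trial. Percent freezing was scored 24 h later, drug-free.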

M4 KO mice [5] = assay: MK-801-induced hyperlocomotion in M4 KO mice; assay type: in vivo, mouse; settings: IP, lowest significant dose
Method in brief: as §2

M4 KO mice [6] = assay: Touchscreen pairwise visual discrimination task, M4 KO mice; assay type: in vivo, mouse; settings: M4 KO
Method in brief: as §1

[7] = potentiation of an EC20 concentration of ACh, CHO cells

Which “%AChmax” value (rat M4 receptor; maximum response as % of the Emax of ACh) does the source give for `COc1nc2sc(C(=O)NC3CC3)c(N)c2c(C)c1Cl` [LY2033298] here?
Its value is 67%.

And the EC50 (rat M4 receptor; [7])?
The EC50 was 646 nM.

What about the pEC50 (rat M4 receptor; [7]) of the same molecule?
The pEC50 was 6.19 ± 0.03.

For `O=C1CCCN1CC#CCN1CCCC1` [oxotremorine, oxotremorine sesquifumarate, reference compound], which “autonomic function and somatomotor deficits” value (wild-type mice [1]) is on record?
The value was “induced time-dependent changes in autonomic function”.

What does the source list for `C[C@]12N[C@H](Cc3ccccc31)c1ccccc12` [MK-801, (5S,10R)-(+)-5-methyl-10,11-dihydro-5H-dibenzo[a,d]cyclohepten-5,10-imine maleate, reference compound]?
response accuracy on the test day (wild-type mice [2]; 0.3 mg/kg MK-801 (vehicle group 92%)): 63%; correct reward collection latency (wild-type mice [2]; vehicle + MK-801 0.10 mg/kg IP): 1.32 ± 0.15 s; correct touch latency (wild-type mice [2]; vehicle + MK-801 0.10 mg/kg IP): 2.95 ± 0.57 s; time to complete 60 trials (wild-type mice [2]; vehicle + MK-801 0.10 mg/kg IP): 1004 ± 124.3 s; correct reward collection latency (wild-type mice [2]; vehicle + MK-801 0.30 mg/kg IP): 5.58 ± 2.58 s; correct touch latency (wild-type mice [2]; vehicle + MK-801 0.30 mg/kg IP): 8.65 ± 1.99 s; time to complete 60 trials (wild-type mice [2]; vehicle + MK-801 0.30 mg/kg IP): 1118 ± 139.2 s; dose with significant effect on locomotor activity (wild-type mice [3]): 3 mg/kg; acquisition of contextual fear conditioning (percent freezing) (wild-type mice [4]): dose-dependently impaired; dose with significant effect on locomotor activity (M4 KO mice [5]): 0.18 mg/kg; response accuracy on the test day (M4 KO mice [6]; MK-801 alone (vehicle 91%)): 73%; correct reward collection latency (M4 KO mice [6]; vehicle + MK-801 0.30 mg/kg IP): 1.54 ± 0.15 s; correct touch latency (M4 KO mice [6]; vehicle + MK-801 0.30 mg/kg IP): 8.76 ± 2.19 s; time to complete 60 trials (M4 KO mice [6]; vehicle + MK-801 0.30 mg/kg IP): 1264 ± 280.5 ^f s
